Source: ChEMBL document CHEMBL4732196, “Structural optimization towards promising β-methyl-4-acrylamido quinoline derivatives as PI3K/mTOR dual inhibitors for anti-cancer therapy: The in vitro and in vivo biological evaluation” (Eur J Med Chem, 2021)
Calls of active or inactive are those of the source. The rule behind the calls is not given here.

Assays:
[1] = target: Mitogen-activated protein kinase 6 (Homo sapiens) (UniProt Q16659); assay: Inhibition of human partial length ERK3 (M1 to P413 residues) expressed in bacterial expression system assessed as residual activity at 10 uM by kinome scan method relative to control
How it was run: (§1)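 KINOMEscan binding assay, test compound at 10 μM against a 52-kinase panel. % Ctrl = (compound signal − positive control signal)/(negative control signal − positive control signal) × 100, with DMSO as negative control (100%) and a positive control (0%).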

[2] = target: Mitogen-activated protein kinase kinase kinase 4 (Homo sapiens) (UniProt Q9Y6R4); assay: Inhibition of human partial length MAP3K4 (G1319 to E1608 residues) expressed in bacterial expression system assessed as residual activity at 10 uM by kinome scan method relative to control; how it was run: as §1
U87 = assay: Inhibition of PI3K in human U87MG cells assessed as suppression of phosphorylation of AKT at Ser473 residue at 25 nM after 3 hrs by Western blot analysis; type: cell-based
How it was run: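 U87MG cells seeded at 1×10^6 per well, incubated overnight at 37 °C, 5% CO₂, then treated at various concentrations for 3 h at 37 °C. Western blot for phospho-Akt (Ser473, Thr308), phospho-S6 (Ser235/236) and phospho-4E-BP1 (Thr37/46), with GAPDH as internal control. Bands quantified as mean ± SD, n = 3 biological replicates, versus untreated cells.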

Mitogen-activated protein kinase kinase kinase 4 (Homo sapiens), sequence (Q9Y6R4 whole entry, the tested form may be a part): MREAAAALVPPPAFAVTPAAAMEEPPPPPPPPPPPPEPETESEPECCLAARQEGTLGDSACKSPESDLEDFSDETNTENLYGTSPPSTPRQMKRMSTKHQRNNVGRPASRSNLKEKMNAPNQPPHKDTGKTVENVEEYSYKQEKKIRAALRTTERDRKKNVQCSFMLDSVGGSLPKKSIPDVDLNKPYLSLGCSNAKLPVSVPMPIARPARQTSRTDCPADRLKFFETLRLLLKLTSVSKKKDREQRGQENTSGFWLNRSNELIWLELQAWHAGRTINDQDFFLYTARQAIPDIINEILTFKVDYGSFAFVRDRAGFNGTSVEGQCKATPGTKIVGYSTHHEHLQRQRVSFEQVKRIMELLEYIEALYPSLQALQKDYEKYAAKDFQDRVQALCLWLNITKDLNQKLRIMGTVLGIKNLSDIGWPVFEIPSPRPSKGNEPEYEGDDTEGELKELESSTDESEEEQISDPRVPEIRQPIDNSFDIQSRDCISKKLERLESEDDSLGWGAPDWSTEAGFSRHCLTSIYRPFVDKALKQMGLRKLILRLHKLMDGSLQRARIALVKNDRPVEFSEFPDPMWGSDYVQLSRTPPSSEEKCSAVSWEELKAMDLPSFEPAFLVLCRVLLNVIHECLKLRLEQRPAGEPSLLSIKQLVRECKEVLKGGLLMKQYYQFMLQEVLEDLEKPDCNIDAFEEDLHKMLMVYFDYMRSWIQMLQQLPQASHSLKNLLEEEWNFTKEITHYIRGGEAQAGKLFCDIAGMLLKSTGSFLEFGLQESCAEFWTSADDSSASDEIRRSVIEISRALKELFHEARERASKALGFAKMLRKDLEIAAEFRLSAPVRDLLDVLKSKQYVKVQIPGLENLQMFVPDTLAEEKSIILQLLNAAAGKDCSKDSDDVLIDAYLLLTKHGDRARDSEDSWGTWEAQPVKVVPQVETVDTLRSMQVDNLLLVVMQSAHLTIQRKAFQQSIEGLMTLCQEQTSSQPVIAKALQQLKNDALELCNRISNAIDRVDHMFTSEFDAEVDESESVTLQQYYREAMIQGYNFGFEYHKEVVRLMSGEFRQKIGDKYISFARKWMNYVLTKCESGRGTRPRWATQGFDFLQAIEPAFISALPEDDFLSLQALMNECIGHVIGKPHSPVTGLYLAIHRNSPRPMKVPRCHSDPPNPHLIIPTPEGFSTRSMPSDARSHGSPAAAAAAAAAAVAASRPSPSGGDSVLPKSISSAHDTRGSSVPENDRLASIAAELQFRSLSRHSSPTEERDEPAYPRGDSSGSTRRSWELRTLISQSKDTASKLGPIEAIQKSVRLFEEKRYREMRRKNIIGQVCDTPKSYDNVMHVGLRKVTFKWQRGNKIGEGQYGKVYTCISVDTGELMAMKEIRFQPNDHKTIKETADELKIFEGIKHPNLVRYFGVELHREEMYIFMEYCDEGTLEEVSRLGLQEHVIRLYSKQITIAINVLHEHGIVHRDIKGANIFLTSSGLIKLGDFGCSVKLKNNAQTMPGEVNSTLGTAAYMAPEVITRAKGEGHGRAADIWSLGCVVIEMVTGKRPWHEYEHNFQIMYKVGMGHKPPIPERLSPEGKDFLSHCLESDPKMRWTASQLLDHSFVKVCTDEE
Mitogen-activated protein kinase 6 (Homo sapiens), sequence (Q16659 whole entry, the tested form may be a part): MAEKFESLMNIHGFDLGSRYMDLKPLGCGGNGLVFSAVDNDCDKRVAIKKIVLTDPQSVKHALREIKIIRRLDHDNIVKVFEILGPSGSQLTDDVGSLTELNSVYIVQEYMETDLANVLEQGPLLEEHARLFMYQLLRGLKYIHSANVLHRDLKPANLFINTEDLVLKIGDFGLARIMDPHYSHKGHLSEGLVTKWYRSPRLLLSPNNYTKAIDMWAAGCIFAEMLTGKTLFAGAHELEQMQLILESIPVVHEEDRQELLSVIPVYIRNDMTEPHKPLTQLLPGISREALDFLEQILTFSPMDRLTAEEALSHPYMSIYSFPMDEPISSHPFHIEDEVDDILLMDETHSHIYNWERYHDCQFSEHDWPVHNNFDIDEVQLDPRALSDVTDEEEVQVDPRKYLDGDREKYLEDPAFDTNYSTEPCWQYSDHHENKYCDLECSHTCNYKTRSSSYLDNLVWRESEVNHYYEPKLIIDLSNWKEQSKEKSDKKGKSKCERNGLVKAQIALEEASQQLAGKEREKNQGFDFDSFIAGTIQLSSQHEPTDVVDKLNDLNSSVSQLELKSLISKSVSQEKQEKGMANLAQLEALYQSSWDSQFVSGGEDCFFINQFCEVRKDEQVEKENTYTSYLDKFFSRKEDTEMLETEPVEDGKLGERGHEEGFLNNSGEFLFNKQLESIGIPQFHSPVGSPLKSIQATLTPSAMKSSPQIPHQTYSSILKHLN

## COc1ncc(-c2ccc3nccc(/C(C)=C/C(=O)N4CCN(C)CC4)c3c2)cc1NS(=O)(=O)c1ccc(F)cc1F
[1]
  Activity: 78%
[2]
  Activity: 92%
U87
  inhibition: Active
